Test results taken from ChEMBL document CHEMBL1125497, “Synthesis and anticonvulsant activity of enaminones” (J Med Chem, 1992).

Tests used:
[1] = Antiepileptic activity in male CF1 mice 30 min after administration measured in subcutaneous pentylenetetrazole (scMet) test at a dose of 300 mg/kg (no. of animals treated /protected); activity value is 0/1; format: functional, Mus musculus
[2] = Dose at which anticonvulsant activity was observed in mice; format: functional, Mus musculus
[3] = Antiepileptic activity in male CF1 mice 30 min after administration measured in maximum electroshock seizure(MES) test at a dose of 300 mg/kg (no. of animals treated /protected); activity value is 0/1; format: functional, Mus musculus
[4] = Antiepileptic activity in male CF1 mice 30 min after administration measured in neurological toxicity (Tox) test at a dose of 300 mg/kg (no. of animals treated /protected); activity value is 0/4; format: functional, Mus musculus
[5] = Antiepileptic activity in male CF1 mice 4 hr after administration measured in neurological toxicity (Tox) test at a dose of 300 mg/kg (no. of animals treated /protected); activity value is 0/2; format: functional, Mus musculus
[6] = Antiepileptic activity in male CF1 mice 4 hr after administration measured in subcutaneous pentylenetetrazole (scMet) test at a dose of 300 mg/kg; activity value is 0/1; format: functional, Mus musculus
[7] = Antiepileptic activity in male CF1 mice 4 hr after administration measured in maximum electroshock seizure(MES) test at a dose of 300 mg/kg (no. of animals treated /protected); activity value is 1/1; format: functional, Mus musculus
[8] = Antiepileptic activity in male CF1 mice 4 hr after administration measured in subcutaneous pentylenetetrazole (scMet) test at a dose of 300 mg/kg (no. of animals treated /protected); activity value is 0/1; format: functional, Mus musculus
[9] = Antiepileptic activity in male CF1 mice 30 min after administration measured in neurological toxicity (Tox) test at a dose of 300 mg/kg (no. of animals treated /protected); activity value is 1/4; format: functional, Mus musculus
[10] = Antiepileptic activity in male CF1 mice 4 hr after administration measured in maximum electroshock seizure(MES) test at a dose of 300 mg/kg (no. of animals treated /protected); activity value is 0/1; format: functional, Mus musculus
[11] = Dose producing neurotoxic effects in 50% of the CF1 mice after intraperitoneal administration.; format: ADME; details: CF1, mouse, in vivo, ip
Summary of the method: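 Phase II quantification in CF1 male mice (ca. 24–34 g), dosing ip or po in 0.5% methylcellulose suspension. ED50 is protection from tonic hind limb extension in MES. TD50 is rotorod neurotoxicity. Both were read at time of peak effect and derived by Litchfield–Wilcoxon with 95% confidence limits.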

[12] = Protective index was measured as TD50/ED50; format: ADME; details: read-out: PI
[13] = Anticonvulsant activity administered intraperitoneally in CF1 mice is the ability to protect the mice from MES(maximal electroshock seizure).; format: functional; details: Mus musculus, ip
[14] = Antiepileptic activity in male CF1 mice 30 min after administration measured in maximum electroshock seizure(MES) test at a dose of 300 mg/kg (no. of animals treated /protected); activity value is 1/1; format: functional, Mus musculus
[15] = Time of peak anticonvulsant effect in CF1 mice; format: functional, Mus musculus
Summary of the method: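 Male CF1 mice (ca. 24–34 g), compound in 0.5% methylcellulose suspension given ip or po; time (h) at which MES protection (against tonic hind limb extension) peaked was recorded and used for ED50 determination.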

[16] = Time of peak neurotoxic effect in CF1 mice; format: ADME; details: mouse, in vivo
Summary of the method: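 Male CF1 mice (ca. 24–34 g), compound ip in 0.5% methylcellulose suspension; neurological deficit assessed by rotorod test, time (h) of peak neurotoxic effect recorded for TD50 determination.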

Rattus norvegicus = assay: Dose reducing the seizure severity in rat cornea 1 hr after peroral administration; format: functional; details: po
Summary of the method: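 Same corneal-kindled Sprague-Dawley rat procedure with the drug given po. Vehicles: 0.5% methylcellulose, 0.9% NaCl or corn oil. Single shock at the time of peak effect, scored on the modified Racine scale. ED50 by Litchfield-Wilcoxon, taken as the dose that reduced seizure severity by 50%.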

[17] = Antiepileptic activity in male CF1 mice 30 min after administration measured in subcutaneous pentylenetetrazole (scMet) test at a dose of 100 mg/kg (no. of animals treated /protected); activity value is 0/1; format: functional, Mus musculus
[18] = Antiepileptic activity in male CF1 mice 4 hr after administration measured in neurological toxicity (Tox) test at a dose of 100 mg/kg (no. of animals treated /protected); activity value is 0/4; format: functional, Mus musculus
[19] = Antiepileptic activity in male CF1 mice 30 min after administration measured in maximum electroshock seizure(MES) test at a dose of 100 mg/kg (no. of animals treated /protected); activity value is 1/3; format: functional, Mus musculus
[20] = Antiepileptic activity in male CF1 mice 4 hr after administration measured in maximum electroshock seizure(MES) test at a dose of 100 mg/kg (no. of animals treated /protected); activity value is 0/3; format: functional, Mus musculus
[21] = Antiepileptic activity in male CF1 mice 30 min after administration measured in neurological toxicity (Tox) test at a dose of 100 mg/kg (no. of animals treated /protected); activity value is 0/8; format: functional, Mus musculus
[22] = Antiepileptic activity in male CF1 mice 4 hr after administration measured in subcutaneous pentylenetetrazole (scMet) test at a dose of 100 mg/kg (no. of animals treated /protected); activity value is 0/1; format: functional, Mus musculus
[23] = Antiepileptic activity in male CF1 mice 4 hr after administration measured in subcutaneous pentylenetetrazole (scMet) test at a dose of 100 mg/kg; activity value is 0/1; format: functional, Mus musculus
[24] = Antiepileptic activity in male CF1 mice 30 min after administration measured in maximum electroshock seizure(MES) test at a dose of 100 mg/kg (no. of animals treated /protected); activity value is 2/3; format: functional, Mus musculus

SMILES	Activity [1]	Dose [2]	Activity [4]	Activity [5]	Activity [8]	Activity [9]	Activity [10]	Activity [14]	Activity [17]	Activity [18]	Activity [19]	Activity [20]	Activity [21]	Activity [22]	also measured
COC(=O)C1C(=O)C=C(NNc2ccccc2)CC1C (stereo not drawn)	0	>100 mg/kg	0	0	–	–	–	–	–	–	–	–	–	–	Activity [3]: 0; Activity [6]: 0; Activity [7]: 1
COC(=O)C1C(O)=C/C(=N\Cc2ccccc2)CC1(C)C (stereo not drawn)	0	>100 mg/kg	–	0	0	1	0	1	–	–	–	–	–	–	TD50 [11]: > 500 mg/kg; selectivity ratio [12]: 3.8; ED50 [13]: 132 mg/kg; TPE [15]: 0.5; TPE [16]: 1
O=C1CN=C(c2ccccc2Cl)c2cc([N+](=O)[O-])ccc2N1 [CLONAZEPAM]	–	–	–	–	–	–	–	–	–	–	–	–	–	–	ED50 (Rattus norvegicus): 0.7 mg/kg
COC(=O)C1C(O)=C/C(=N\CCc2ccccc2)CC1(C)C (stereo not drawn)	0	<=100 mg kg-1	–	0	0	1	0	1	0	0	1	0	0	0	–
COC(=O)C1C(=O)C=C(Nc2cc(OC)ccc2OC)CC1C (stereo not drawn)	0	<=100 mg kg-1	0	0	0	–	0	1	0	0	1	0	0	0	–
CCc1ccc(NC2=CC(=O)C(C(=O)OC)C(C)C2)cc1 (stereo not drawn)	–	<=100 mg kg-1	–	–	–	–	–	–	0	0	–	0	0	–	Activity [23]: 0; Activity [24]: 2
